From ChEMBL document CHEMBL1151302, “Cytotoxic and leishmanicidal aminoglycosteroids and aminosteroids from Holarrhena curtisii” (J Nat Prod, 1998)
Values after ≈ are worked out from the molar mass of the structure shown.

Tests used:
HL-60 = assay: Cytotoxicity against human HL60 cells after 3 days by MTT assay; assay type: functional, cell-based; conditions: HL-60, 72 h
Procedure, shortened: (§1)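 Cells were kept in MEM with 10% fetal calf serum and kanamycin; the P-388/VCR line also received 0.5 μg/mL vincristine. Cells were seeded at 20 000 cells/mL and tested at eight concentrations, starting from 25 μg/mL in the well. After 3 days of culture, living cells were counted by MTT staining. Each experiment was run three times.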

P388 [1] = assay: Cytotoxicity against mouse P388 cells after 3 days by MTT assay; assay type: functional, cell-based; conditions: P388, 72 h; procedure, shortened: as §1
P388 [2] = assay: Cytotoxicity against adriamycin-resistant mouse P388 cells after 3 days by MTT assay; assay type: functional, cell-based; conditions: P388, 72 h; procedure, shortened: as §1
P388 [3] = assay: Cytotoxicity against vincristine-resistant mouse P388 cells after 3 days by MTT assay; assay type: functional, cell-based; conditions: P388, 72 h; procedure, shortened: as §1
Leishmania donovani = assay: Antileishmanial activity against Leishmania donovani promastigotes after 6 to 7 hrs; assay type: functional, organism-based
Procedure, shortened: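 Promastigotes were maintained in 199 medium with 10% fetal calf serum and kanamycin. They were plated at 10 000 cells/mL and exposed to four sample concentrations, starting from 25 μg/mL in the well.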

Compound | IC50 (HL-60) [µg/mL] | IC50 (P388 [1]) [µg/mL] | IC50 (P388 [2]) [µg/mL] | IC50 (P388 [3]) [µg/mL] | IC50 (Leishmania donovani) [µg/mL]
CN[C@H]1[C@@H](OC)C[C@H](O[C@H]2CC[C@@]3(C)[C@@H](CC[C@@H]4[C@@H]3CC[C@]3(C)[C@H](C(C)=O)CC[C@]43O)C2)O[C@@H]1C | 0.01 (≈ 0.0203 µM) | 17 (≈ 34.6 µM) | 10.4 (≈ 21.2 µM) | 10.1 (≈ 20.5 µM) | 6.25 (≈ 12.7 µM)
CO[C@H]1C[C@H](O[C@H]2CC[C@@]3(C)[C@@H](CC[C@@H]4[C@@H]3CC[C@]3(C)[C@@H](C(C)=O)CC[C@]43O)C2)O[C@H](C)[C@H]1N | 2.6 (≈ 5.44 µM) | 4 (≈ 8.37 µM) | 11.5 (≈ 24.1 µM) | 3.5 (≈ 7.33 µM) | 1.56 (≈ 3.27 µM)
CC(=O)[C@H]1C[C@H](O)[C@H]2[C@@H]3CC=C4C[C@H](N)CC[C@]4(C)[C@H]3CC[C@@]21C | 1.2 (≈ 3.62 µM) | 4.1 (≈ 12.4 µM) | 3.6 (≈ 10.9 µM) | 1.4 (≈ 4.22 µM) | > 1.56
CC(=O)[C@H]1CC[C@]2(O)[C@@H]3CC[C@H]4C[C@H](N)CC[C@]4(C)[C@H]3CC[C@]12C | 10.1 (≈ 30.3 µM) | 3.6 (≈ 10.8 µM) | 8.6 (≈ 25.8 µM) | 3.4 (≈ 10.2 µM) | 6.25 (≈ 18.7 µM)
CO[C@H]1C[C@H](O[C@H]2CC[C@@]3(C)[C@@H](CC[C@@H]4[C@@H]3CC[C@]3(C)[C@H](C(C)=O)CC[C@]43O)C2)O[C@H](C)[C@H]1N | 0.21 (≈ 0.44 µM) | 10.5 (≈ 22 µM) | 13.5 (≈ 28.3 µM) | 10.2 (≈ 21.4 µM) | 6.25 (≈ 13.1 µM)
CN[C@H]1[C@@H](OC)C[C@H](O[C@H]2CC[C@@]3(C)[C@@H](CC[C@@H]4[C@@H]3CC[C@]3(C)[C@@H](C(C)=O)CC[C@]43O)C2)O[C@@H]1C [HOLACURTINE] | 0.86 (≈ 1.75 µM) | 4.2 (≈ 8.54 µM) | 3.4 (≈ 6.91 µM) | 2.8 (≈ 5.69 µM) | 1.56 (≈ 3.17 µM)
CO[C@H]1C[C@H](O[C@H]2CC[C@@]3(C)C(=CC[C@@H]4[C@@H]3CC[C@]3(C)[C@@H](C(C)=O)C[C@H](O)[C@]43O)C2)O[C@H](C)[C@H]1N [HOLACURTINOL] | 2.6 (≈ 5.29 µM) | 16 (≈ 32.5 µM) | 10.4 (≈ 21.2 µM) | 10 (≈ 20.3 µM) | 6.25 (≈ 12.7 µM)
CC(=O)[C@H]1CC[C@H]2[C@@H]3CC=C4C[C@H](N)CC[C@]4(C)[C@H]3CC[C@]12C [HOLAMINE] | 0.2 (≈ 0.634 µM) | 0.91 (≈ 2.88 µM) | 0.85 (≈ 2.69 µM) | 0.83 (≈ 2.63 µM) | 0.39 (≈ 1.24 µM)
